Data published in PubChem BioAssay AID449763 (Sanford-Burnham Center for Chemical Genomics, 2010).
Screen size: about 330,000 compounds; about 1,100 (0.33%) were called active. The sample as a whole holds a higher share of actives than the screen did. Values without a mark were called inactive.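 Rule for the calls: active = at 10 µM dose, activation of 40% or more, normalized to positive control; inactive = the rest.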

Assay: activators of apoptotic CHOP UPR arm, primary screen, cell-based, CHO-CHOP luciferase reporter, luminescence, uHTS (AID 449763);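 note: 100% = tunicamycin at 10 µg/mL and 0% = DMSO alone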
Conditions: at 10 µM, stronger effect = higher value, percent of tunicamycin response over DMSO baseline
Procedure, shortened: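 assay system = CHO CHOP reporter cells | amount = 500 CHO-CHOP cells per well | buffer or medium = F12 with 10% FBS | incubation = 16-18 h cell attachment, then 6 h compound exposure, 37 °C | detection = luminescence read with Steady-Glo | read-out = percent activation relative to tunicamycin control | controls = tunicamycin high control, DMSO low control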

| SMILES | activation |
| --- | --- |
| O=C(NCCCn1ccnc1)C(=O)c1cn(CC(=O)N2CCCCCC2)c2ccccc12 | 1.32% |
| COc1ccc(C2=NOC(Cn3nc(C(=O)NCc4ccc5c(c4)OCO5)cc3-c3ccccc3)C2)cc1 (stereo not drawn) | 0.69% |
| COCCN(Cc1cc2cc3c(cc2nc1Cl)OCO3)C(=O)c1cccc(C)c1 | 2.77% |
| Cc1cc2c(cc1S(=O)(=O)NCc1ccc(Cl)cc1)OCC(=O)N2 | -0.754% |
| CCn1c(SCc2ccccc2)nc2cc(OC)c(OC)cc2c1=O | -0.179% |
| COc1ccc(CNc2ncnc3ccccc23)cc1 | 5.16% |
| c1ccc(-c2ccc(OCCN3CCOCC3)cc2)cc1 | 5.5% |
| COc1cc(CC(=O)N/N=C/c2ccccc2)c([N+](=O)[O-])cc1OC | 0.0789% |
| N#Cc1ccsc1NC(=O)CN1CCN(S(=O)(=O)c2cc(Cl)ccc2Cl)CC1 | -1.62% |
| COc1ccccc1P(=O)(c1ccccc1)c1ccccc1NC(C)=O (stereo not drawn) | -0.343% |
| O=C(NCCCCO)C(F)(F)C(F)(F)C(F)(F)C(=O)NCCCCO | 2.68% |
| CCCC(=O)N1c2ccc(-c3csc(N)n3)cc2CC1C (stereo not drawn) | 4.75% |
| CC1(C)CC(=O)C=C(NC2CC(C)(C)NC(C)(C)C2)C1 | 0.506% |
| Cc1cccc(-n2ncc(Cl)c(Cl)c2=O)c1 | 49.1% (active) |
| O=S(=O)(c1ccc(SCc2ccc(Br)cc2)nc1)N1CCOCC1 | 0.334% |
| CCc1nnc(NC(=O)CSc2nnnn2-c2cccc(C(C)=O)c2)s1 | -1.47% |
| CC1=CC(C)(C)Nc2ccc(OC(=O)C(Cc3ccccc3)N3C(=O)C4CCCCC4C3=O)cc21 (stereo not drawn) | -1.34% |
| O=C(CCC(=O)n1ncc2ccccc21)NCc1ccccc1Cl | -0.158% |
| CCOc1ccccc1C1CC(c2cccc(NS(C)(=O)=O)c2)=NN1C(=O)c1ccccc1 (stereo not drawn) | 1.22% |
| Cc1c(NC(=O)CSc2nnnn2-c2ccc(C(=O)O)cc2)c(=O)n(-c2ccccc2)n1C | -0.108% |
| COc1ccc(-c2ccc(Nc3ccc(S(=O)(=O)N4CCCC4)cc3)nn2)cc1OC | 3.88% |
| Cc1cc2nc3n(c2cc1C)CC1CC(C(=O)NCCC(C)C)N(C)C31 (stereo not drawn) | -0.707% |

| SMILES | activation |
| --- | --- |
| COc1ccc(Cl)cc1S(=O)(=O)N1CCN(CC(=O)C(C)(C)C)CC1 | -1.27% |
| COCCNc1nc(-n2nc(C)cc2C)nc2sc3c(c12)CCCC3 | 45.9% (active) |
| COc1ccccc1N=Cc1c(O)c2ccccc2oc1=O | 130% (active) |
| Cc1ccc(CS(=O)(=O)c2ncc(Cl)c(C(=O)Nc3nnc(C)s3)n2)cc1 | 26.4% |
| O=C(NC1CCN(Cc2ccccc2)CC1)c1ccc(Oc2cc(Cl)cc(Cl)c2)o1 | 0.679% |
| CCCCCC(=O)Nc1ccc(C(=O)N/N=C/c2ccc([N+](=O)[O-])cc2)cc1 | 90.2% (active) |
| Cc1cccc(C)c1NC(=O)C(Cl)C(=O)c1ccccc1 (stereo not drawn) | 52.9% (active) |
| Cn1c(-c2ccc(C(F)(F)F)cc2)cc2onc(-c3ccccc3)c2c1=O | 5.2% |
| Nc1nc(COC(=O)CCC(=O)c2ccc(Cl)cc2)nc(Nc2ccccc2)n1 | 0.238% |
| CCN(CC(=O)Nc1cccc(S(=O)(=O)N2CCCCC2)c1)Cc1ccccc1 | -0.441% |
| Cc1ccc(S(=O)(=O)CCC(=O)OCc2ccccc2)cc1 | 0.112% |
| Cc1ccc(C(C[N+](=O)[O-])c2c(C)cc3ccccn23)cc1 (stereo not drawn) | -0.989% |
| Cc1cccc(C)c1NC(=O)C(c1ccccc1)N1CC(=O)Nc2ccccc21 (stereo not drawn) | -0.493% |
| CN1CCC(=NNC(=O)c2ccc(N(Cc3ccc(Cl)cc3)S(C)(=O)=O)cc2)CC1 | 0.73% |
| COC(=O)c1ccc(C(=O)Nc2cc(Cl)ccc2Cl)cc1NC(=O)c1ccccc1C | 49.7% (active) |
| Oc1c(CN2CCN(c3ccc(F)cc3)CC2)cc(Cl)c2cccnc12 | 415% (active) |
| CCCc1nn(C)c2c(=O)[nH]c(-c3cc(S(N)(=O)=O)ccc3OCC)nc12 | 0.336% |
| O=C1Nc2cc(Cl)c(Cl)cc2N(O)N1c1ccccc1Cl | 0.176% |
| COc1ccc(CCNC(=S)N2CCN(S(=O)(=O)c3ccc(Cl)cc3)CC2)cc1 | 1.93% |
| O=C(CCl)Nc1cccc(CP(=O)(c2ccccc2)c2ccccc2)c1 | 60.2% (active) |
| COc1cc(CC(=O)Nc2nc(-c3ccc(F)c(F)c3)cs2)cc(OC)c1OC | 6.97% |
| Cc1cc(C)n(-c2ccc(NC(=O)C3CCCCN3C(=O)c3cccs3)cc2)n1 (stereo not drawn) | -0.0869% |

| SMILES | activation |
| --- | --- |
| COc1ccc(-c2cc(-c3ccc(N)cc3)nc(N)c2C#N)cc1OC | -0.472% |
| Cc1cccc(C)c1NC(=O)CN(C)C(=O)CCC(=O)c1ccccc1 | 0.683% |
| COc1ccc(/C=N/N=C2/C(=O)Nc3ccccc32)cc1O | 10.4% |
| O=C(CSc1nc2ncccc2[nH]1)Nc1ccc2c(c1)OCCO2 | 0.487% |
| COc1ccc(OC)c(S(=O)(=O)n2c([N+](=O)[O-])cnc2C)c1 | -0.979% |
| O=C(CSc1nc(=O)n2ccccc2n1)Nc1ccc2c(c1)OCCO2 | 0.903% |
| Cc1cccc(NC(=O)CN2CCN(C(=O)C3CCN(C(=O)/C=C/c4ccccc4)CC3)CC2)c1C | 0.754% |
| CN(CC(=O)NC1CCN(Cc2ccccc2)CC1)S(=O)(=O)c1ccc(Cl)s1 | -1.76% |
| CCOC(=O)c1c(NC(=O)CCl)sc(C(=O)N(CC)CC)c1C | 48.1% (active) |
| O=C1C(=O)N(CC2COc3ccccc3O2)c2ccccc21 (stereo not drawn) | 2.24% |
| Cc1ccsc1C(=O)OCC(=O)c1cc(C)n(CC2CCCO2)c1C (stereo not drawn) | -8.43% |
| O=C(CSCc1ccccc1)Nc1ccccc1 | 2.11% |
| CCOc1cc(/C=N/NC(=O)c2ccc(CSc3nncn3C)cc2)ccc1OCC(=O)N1CCOCC1 | 0.857% |
| NC(=O)CC[C@@H]1NC(=O)[C@@H]2CCCN2C(=O)c2cc([N+](=O)[O-])cc(F)c2NCCC[C@@H](C(N)=O)NC1=O | -0.0942% |
| CCc1ccc2c(c1)C1(NN=C(c3ccccc3)S1)C(=O)N2 (stereo not drawn) | 135% (active) |
| C=CCOc1ccc(/C=C2/C(=O)ON=C2C)cc1OCC | 0.964% |
| COCc1ccc(C(=O)N2CCc3c([nH]c4ccccc34)C2c2ccccn2)s1 (stereo not drawn) | -0.769% |
| Fc1ccccc1/C=C1\CCCC2=C1Nc1ncnn1C2c1ccccc1F (stereo not drawn) | 90.9% (active) |
| Cc1nn(CC(=O)NCC2CCCO2)c(=O)c2cc3ccccc3n12 (stereo not drawn) | -0.347% |
| COc1ccc(N2CC(NS(=O)(=O)c3ccc4ccccc4c3)CC2=O)cc1 (stereo not drawn) | -0.659% |
| CCOCCc1nn2c(=O)cc(CSCC(=O)Nc3cccc(C)c3C)nc2s1 | -1.45% |
| Cn1cccc1/C=N/NC(=O)c1ccc(OC(F)(F)C(F)F)cc1 | 2.77% |

| SMILES | activation |
| --- | --- |
| Cc1cccc(C(=O)N2CCCC(Nc3ccc(C(C)C)cc3)C2)n1 (stereo not drawn) | 0.069% |
| CCOC(=O)c1sc(NC(=O)CCN2CCOCC2)c(C(=O)OCC)c1C | 43.2% (active) |
| O=C(CSc1nc2ccccc2c(=O)n1CCCO)NC1CC1 | 1.02% |
| Cc1nc2ccc(NC(=O)c3cccc(S(=O)(=O)N4CCOCC4)c3)cc2s1 | 1.06% |
| O=C(CN1CCN(S(=O)(=O)c2cccc(Cl)c2)CC1)N1CCCCC1 | -0.576% |
| O=C(/C(=C/c1cccc(Cl)c1)c1nc2ccccc2[nH]1)c1ccccc1 | 349% (active) |
| Cn1c(SCc2ccc(F)cc2)nnc1-c1ccncc1 | 1.85% |
| CC(CCn1cccn1)NC(=O)CCc1nnc(CCc2ccccc2)o1 (stereo not drawn) | -1.47% |
| O=C(c1cccs1)N1CCCC(c2nc(-c3ccc(F)cc3)no2)C1 (stereo not drawn) | 1.93% |
| Cc1cccnc1NC(=O)Cn1c(=O)oc2ccccc21 | -1.26% |
| CCN(CC)C(=O)Cn1cc(S(=O)(=O)CC(=O)NCc2ccc3c(c2)OCO3)c2ccccc21 | -0.829% |
| Cc1onc(C(=O)NN)c1-c1csc(COc2ccccc2)n1 | -0.475% |
| CSc1nnc(NC(=O)c2nc(S(=O)(=O)Cc3ccc(C)cc3)ncc2Cl)s1 | 72.6% (active) |
| COc1ccccc1OCCCCCCN1CCN(C)CC1 | -0.245% |
| CC(C)(C)Nc1nc(-c2ccccn2)nc2ccccc12 | 61.4% (active) |
| COc1ccc(OC)c(Nc2nc(-c3ccc(O)c(O)c3)cs2)c1 | 74.3% (active) |
| O=C(CSc1ccccc1)Nc1ccc(C(=O)Nc2cccc(O)c2)cc1 | 2.1% |
| COc1ccc(OC)c(-c2csc(NC(=O)COC(=O)C3CC3)n2)c1 | 1.31% |
| CCCN(CCC)C(=S)Nc1cc(C(=O)OC)ccc1C(=O)OC | 2.25% |
| Cc1ccc2cc3cc(C(=O)N4CCCCCC4)oc3nc2c1 | 0.396% |
| O=C(CN1CCN(S(=O)(=O)c2cc(Cl)ccc2Cl)CC1)c1ccc(O)c(O)c1 | 95.7% (active) |
| CCOC(=O)Nc1sc(C(=O)N(C)C)c(C)c1C(=O)OCC | -4.31% |

| SMILES | activation |
| --- | --- |
| COc1cccc(/C=N/NC(=O)CNC(=O)c2ccc(S(=O)(=O)N3CCOCC3)cc2)c1OC | 3.45% |
| CCc1ccccc1NC(=O)[C@@H]1CCC(=O)N1C1OC(=O)c2c1ccc(OC)c2OC (stereo partly drawn) | -1.13% |
| CCOc1ccc(N2C(=O)CC(N(O)c3ccccc3)C2=O)cc1 (stereo not drawn) | 185% (active) |
| CC1=C(C(N)=O)C(c2ccc(Br)cc2)n2ncnc2N1 (stereo not drawn) | -1.48% |
| C[C@@H]1C[C@@H]2O[C@H]2/C=C\C=C\C(=O)Cc2c(Cl)c(O)cc(O)c2C(=O)O1 | 145% (active) |
| CC[C@H](C)C(=O)N[C@H]1CCCN1C(=O)/C=C/c1ccccc1 | -0.778% |
| COC(=O)c1cc(CNC(=O)CC(C)c2ccccc2)ccc1OC (stereo not drawn) | 2.14% |
| CCCCC[C@H]1CN(C2CCCCC2)C(=O)[C@@H]1CC(=O)NCc1ccc(OC)cc1 | 0.258% |
| CC1CCCC(NC(=O)c2cccc(N3CCCC3=O)c2)C1C (stereo not drawn) | 3.2% |
| O=C(O)c1cccc(NC(=O)c2cc(-c3cccc(Cl)c3)nc3ccccc23)c1 | 2.21% |
| CCc1ccc(N(C(=O)c2csnn2)C(C(=O)NC2CCCCC2)c2ccncc2)cc1 (stereo not drawn) | -1.98% |
| CC1=CC(C)(C)NC(=S)N1c1ccccc1 | 0.0762% |
| Cc1ccc(C(=O)Cc2nnc(C)s2)cc1 | 1.29% |
| COc1ccc(NC(=O)C(CC(C)C)NC(=O)C2CCC(C)CC2)cc1 (stereo not drawn) | 0.903% |
| COCCOC(=O)c1c(C)oc2cc(Br)c(OCC(N)=O)cc12 | 0.018% |
| CC1CN(C(=O)c2ccc([N+](=O)[O-])s2)CC(C)O1 (stereo not drawn) | 1.2% |
| Oc1cc2c(cc1O)CN(C(=S)NCCc1ccc(Cl)cc1)CCC2 | 58.3% (active) |
| O=C(Nc1ccc(S(=O)(=O)N2CCOCC2)cc1)c1ccc2ncsc2c1 | 2.81% |
| Nc1ccccc1SC(C[N+](=O)[O-])c1ccccc1 (stereo not drawn) | 181% (active) |
| COc1cccc(CNC(=O)c2cccnc2Sc2ccc(Cl)cc2)c1 | 0.384% |
